Reference: ChEMBL document CHEMBL1821581, “Synthesis, antiproliferative activities and in vitro biological evaluation of novel benzofuransulfonamide derivatives” (Bioorg Med Chem Lett, 2011)

What was measured:
HeLa = experiment: Antiproliferative activity against human HeLa cells after 48 hrs by MTT assay; format: functional, cell-based
Procedure, shortened: (§1)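 Cells seeded at 2000/well, cultured 24 h, then exposed to compounds 48 h. MTT (10 mg/mL stock, 10 µL/well) added for 2.5 h at 37 °C; supernatant removed, DMSO added 15–20 min, absorbance read at 570 nm. IC50 reported as mean of three independent experiments.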

HepG2 = experiment: Antiproliferative activity against human HepG2 cells after 48 hrs by MTT assay; format: functional, cell-based; settings: HepG2, 48 h; procedure, shortened: as §1
PC-3 = experiment: Antiproliferative activity against human PC3 cells after 48 hrs by MTT assay; format: functional, cell-based; settings: PC-3, 48 h; procedure, shortened: as §1
NCI-H460 [1] = experiment: Antiproliferative activity against human NCI-H460 cells after 48 hrs by MTT assay; format: functional, cell-based; settings: NCI-H460, 48 h; procedure, shortened: as §1
NCI-H460 [2] = experiment: Induction of apoptosis in human NCI-H460 cells at 2.5 uM after 48 hrs using annexin V-FITC and propidium iodine staining by flow cytometric analysis (reference value: 3.82%); format: functional
NCI-H460 [3] = experiment: Induction of apoptosis in human NCI-H460 cells at 10 uM after 48 hrs using annexin V-FITC and propidium iodine staining by flow cytometric analysis (reference value: 3.82%); format: functional

IC50 (HeLa) | IC50 (HepG2) | IC50 (PC-3) | IC50 (NCI-H460 [1]) | Compound | Activity (NCI-H460 [2]) | Activity (NCI-H460 [3])
10.6 µM | 24.1 µM | 38.2 µM | 34.8 µM | Cc1c(C(=O)c2ccccc2)oc2ccc(NS(=O)(=O)c3ccc(F)cc3)cc12 |  | 
12.2 µM | 5.68 µM | 15.9 µM | 8.89 µM | CCOC(=O)c1oc2ccc(NS(=O)(=O)c3ccc(F)cc3)cc2c1C |  | 
18.8 µM | 31.2 µM | 13.5 µM | 15.6 µM | Cc1c(C(=O)c2ccccc2)oc2ccc(NC(=O)c3ccc(F)cc3)cc12 |  | 
> 40 µM | > 40 µM | > 40 µM | > 40 µM | CC(=O)Nc1ccc2oc(C(=O)c3ccccc3)c(C)c2c1 |  | 
9.37 µM | 7.53 µM | 8.56 µM | 4.13 µM | CCOC(=O)c1oc2ccc(S(=O)(=O)Nc3ccc(F)cc3)cc2c1C | 33.88% | 41.09%
15.4 µM | 32.2 µM | 22.1 µM | 22.6 µM | Cc1c(C(=O)c2ccccc2)oc2ccc(S(=O)(=O)Nc3ccc(F)cc3)cc12 |  | 
